Compound activity deposited in PubChem by Sanford-Burnham Center for Chemical Genomics.
Most compounds without a hit are left out; they make up all but 3.9% or so of the library.
tim10-1 inh = growth inhibitors of tim10-1 mutant yeast, primary screen, luminescence, uHTS. AID 463190, 2010. inhibition, % at 20 µM. 330,000 compounds, 2.2% hits. S. cerevisiae tim10-1 ts strain growth, BacTiter-Glo, 24 h;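 active = inhibition of at least 40%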;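 also: mutant grown at 25 °C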
TIM10 inh = growth inhibitors of isogenic TIM10 control yeast, primary screen, counter-screen for tim10-1 yeast inhibitor project, luminescence, uHTS; S. cerevisiae TIM10 strain growth, BacTiter-Glo luminescence, 24 h; inhibition, % at 10 µM; 330,000 compounds, 1.4% hits; AID 463195, 2010;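 active = inhibition of 40% or more at the single tested concentration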;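 also: wild-type TIM10 isogenic control strain grown at permissive 25 °C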
XBP1 UPR activ = activators of adaptive XBP1 UPR arm, primary screen, cell-based, CHO-XBP1 luciferase reporter, luminescence, uHTS; IRE1-XBP1 UPR activation; percent of tunicamycin response, DMSO as zero; activation, % at 20 µM; 330,000 compounds, 0.33% hits; AID 463104, 2010;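 active = versus positive control, 20 µM dose yields 30% or more activation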
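Material: CHO-XBP1 cells stably carrying IRE1-XBP1-driven luciferase reporter / Amount: 1000 cells per well / Compound: 20 µM, 1% DMSO / Times: 6 h treatment, 37 °C / Detection: luciferase luminescence / Measure: % activation of reporter signal versus tunicamycin and DMSO controls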
CHOP UPR activ = activators of apoptotic CHOP UPR arm, primary screen, cell-based, CHO-CHOP luciferase reporter, luminescence, uHTS; UPR activation; percent of tunicamycin response over DMSO baseline; activation, % at 10 µM; 330,000 compounds, 0.34% hits;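 active = at 10 µM dose, activation of 40% or more, normalized to positive control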
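measured by = luciferase luminescence | assay system = CHO-CHOP cells, stable luciferase reporter of PERK-eIF2a-CHOP signalling | amount = 500 reporter cells seeded per well | timing = 6 h compound exposure at 37 °C after overnight seeding | controls = positive tunicamycin 10 µg/mL, negative DMSO alone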
tim23-1 inh = growth inhibitors of tim23-1 mutant yeast, primary screen, luminescence, uHTS. S. cerevisiae tim23-1 growth, BacTiter-Glo luminescence, 24 h. inhibition, % at 20 µM. 330,000 compounds, 1.3% hits;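 active = growth inhibition of the mutant yeast at or above 50%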;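 also: temperature-sensitive mutant grown at 25 °C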
tim10-1 confirm = growth inhibitors of tim10-1 mutant yeast, confirmation, single concentration, luminescence, S. cerevisiae; shares compounds with tim10-1 inh; S. cerevisiae tim10-1 ts strain growth, BacTiter-Glo, 24 h; 7,400 compounds, 56% hits; inhibition, % at 20 µM; AID 463213, 2010;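 active = inhibition of yeast growth at or above a set limit in either of two repeat tests at 20 µM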;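 also: tim10-1 mutant grown at permissive 25 °C to find synthetic lethal compounds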
TIM10 conf = growth inhibitors of wild-type TIM10 yeast, confirmation, counter-screen for tim10-1 synthetic lethality project, single concentration, luminescence, S. cerevisiae; 4,600 compounds, 63% hits; AID 463215, 2010; S. cerevisiae tim10 strain growth, BacTiter-Glo luminescence, 24 h; inhibition, % at 10 µM; shares compounds with TIM10 inh;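 active = inhibition of yeast growth at or above a set limit in either of two replicates at 10 µM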; also: this counterscreen used the strain with wild-type TIM10
tim23-1 conf = tim23-1 mutant yeast growth inhibitors, confirmation, luminescence, single concentration; shares compounds with tim23-1 inh; S. cerevisiae tim23-1 growth, BacTiter-Glo luminescence, 24 h; inhibition, % at 20 µM; 4,400 compounds, 83% hits;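 active = inhibition above about 39% in either of two replicate wells at 20 µM, limit read from the data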;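 also: temperature-sensitive tim23-1 mutant grown at 25 °C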
Each line names hits and unclear results; the compound was inactive in the other large screens (follow-up assays come after a bar, where shown).

Oc1ccc(-c2csc(-c3c[nH]c4ccccc34)n2)c(O)c1	none
Cc1cccc(NS(=O)(=O)c2c(C)[nH]c(C)c2C(=O)N2CCCC2)c1	none
C/C(=N\NC(=O)c1ccccc1NC(=O)c1ccc(Cl)cc1)c1ccncc1	tim10-1 inh 96.2, TIM10 inh 95.5, tim23-1 inh 95.0 | tim10-1 confirm 97.2 | TIM10 conf 95.8 | tim23-1 conf 100.4
CC(NC(=O)CN1C(=O)NC2(CCCC2)C1=O)c1ccc(Cl)cc1Cl (stereo not drawn)	none
CCOc1ccc(C(=O)Nc2nc(C)c(C(=O)OC)s2)cc1	none
Cc1ccc(C)c(NC(=O)CN2C(=O)c3ccccc3C2=O)c1	none
CN(CC(=O)Nc1ccc(F)c(F)c1F)C(=O)c1ccc(-n2cncn2)c([N+](=O)[O-])c1	none
COc1ccc(CNC(=O)c2ccc(-c3ccccc3)cc2)cc1	none
O=C(Nc1ccc(S(=O)(=O)N2CCOCC2)cc1)c1ccco1	none
Cc1cc(C)n(-c2ccc(NC(=O)C3CCCCN3C(=O)c3sccc3C)cc2)n1 (stereo not drawn)	none
O=C(Nc1ccccc1Cl)c1ccccc1Oc1ccc(C(F)(F)F)cc1[N+](=O)[O-]	tim10-1 inh 43.6, tim23-1 inh 55.7 | tim10-1 confirm 35.8 | tim23-1 conf 50.6
Fc1ccc(C2Nc3cccc4cccc(c34)N2)cc1	tim10-1 inh 44.6, tim23-1 inh 56.7 | tim10-1 confirm inactive | tim23-1 conf 50.9
OCc1ccccc1N=c1ssnc1Cl	none
Cc1ccc(NC(=O)C/C(N)=N/OC(=O)c2ccccc2)cc1	tim10-1 inh 54.9, TIM10 inh 68.8, tim23-1 inh 50.9 | tim10-1 confirm 76.2 | TIM10 conf 80.3 | tim23-1 conf 74.8
O=C(O)c1ccc(N/N=C/c2cc3cc4c(cc3nc2Cl)OCCO4)cc1	none
CC(C)(C)C(=O)OC/C(N)=N/OC(=O)c1ccc(Cl)cc1	tim10-1 inh 59.7, TIM10 inh 44.2, tim23-1 inh 76.0 | tim10-1 confirm 47.0 | TIM10 conf 68.3 | tim23-1 conf 72.7
Cc1cccc(N2CCN(c3nc4ccccc4n4cnnc34)CC2)c1C	tim10-1 inh 70.5, TIM10 inh 53.3, tim23-1 inh 64.1 | tim10-1 confirm inactive | TIM10 conf 42.1 | tim23-1 conf 72.2
CCCS(=O)(=O)c1nc(S(=O)(=O)c2ccc(C)cc2)c(N2CCN(CC)CC2)s1	none
COc1ccc(C(=O)COC(=O)c2cc(C)no2)c(OC)c1	none
Cc1occc1C(=O)O/N=C(\N)c1ccc(Cl)cc1	tim10-1 inh 65.6, TIM10 inh 47.2, tim23-1 inh 82.3 | tim10-1 confirm inactive | TIM10 conf 38.4 | tim23-1 conf 76.5
CCOC(=O)C1=C(CSc2nc(CC)c(C)cc2C#N)OC(N)=C(C#N)C1c1ccc(OC)cc1 (stereo not drawn)	tim10-1 inh 40.9, tim23-1 inh 53.9 | tim10-1 confirm inactive | tim23-1 conf 61.4
O=[N+]([O-])c1cc(Cl)cc2c1nc(NCCO)c1ccccc12	tim10-1 inh 67.2, tim23-1 inh 54.8 | tim10-1 confirm 50.4 | tim23-1 conf 46.7
O=C(OCc1csc(Nc2ccccc2)n1)c1ccc(Cl)cc1	tim10-1 inh 46.6, TIM10 inh 58.1, tim23-1 inh 61.4 | tim10-1 confirm inactive | TIM10 conf 41.3 | tim23-1 conf 44.3
NC(=O)c1cc([N+](=O)[O-])ccc1NCc1cnccn1	none
CCOC(=O)CSC1=NC(=O)/C(=C/c2ccc(OC)cc2)S1	tim10-1 inh 40.3, TIM10 inh 58.9, tim23-1 inh 89.7 | tim10-1 confirm 69.8 | TIM10 conf inactive | tim23-1 conf 39.1
Cc1ccc(S(=O)(=O)NCCC(=O)NNC(=O)c2ccccc2O)cc1C	none
N#CCC(=O)Nc1ccc(C(=O)OCC(=O)N=c2sccn2Cc2ccccc2Cl)cc1	none
O=C(NCc1ccc(Cl)s1)C1CCC(=O)N(CCc2ccccn2)C1 (stereo not drawn)	none
CC(OC(=O)c1ccc(Cl)nc1)C(=O)N1CCc2ccccc21 (stereo not drawn)	none
CCC(=O)c1cn(/C(=C\C(=O)OC(C)(C)C)CCC(OC)OC)cc1CC	none
COc1ccc(CNc2ccc3c(c2)ncn3-c2ccccc2OC)cc1	tim10-1 inh 53.0, TIM10 inh 64.2, tim23-1 inh 60.7 | tim10-1 confirm inactive | TIM10 conf 62.0 | tim23-1 conf 70.9
Cc1ccc(S(=O)(=O)/N=C(/NC(=S)Nc2cccc(C)c2)c2ccccc2)cc1	none
CS(=O)(=O)c1ccc(CNC(=O)C2(C(F)(F)F)C/C(=C\Cc3ccccc3)CCCO2)cc1 (stereo not drawn)	none
Nc1ccccc1C#Cc1ccc2[nH]ccc2c1	tim10-1 inh 43.6, tim23-1 inh 62.7 | tim10-1 confirm inactive | tim23-1 conf 52.9
N/C(Cc1ccc([N+](=O)[O-])cc1)=N\OC(=O)c1ccc([N+](=O)[O-])cc1	tim10-1 inh 59.3, TIM10 inh 84.0, tim23-1 inh 67.4 | tim10-1 confirm 74.3 | TIM10 conf 85.8 | tim23-1 conf 84.1
Cc1ccc(C2(C)NC(=O)N(CC(=O)NNC(=O)c3cc(C)oc3C)C2=O)cc1 (stereo not drawn)	none
Cc1sc(NC(=O)c2ccccc2)c(C(c2ccc(Cl)cc2)N2CCN(CCO)CC2)c1C (stereo not drawn)	tim10-1 inh 41.9, tim23-1 inh 51.6 | tim10-1 confirm 34.8 | tim23-1 conf 41.5
CN(C)S(=O)(=O)c1cccc(NC(=S)Nc2cc(Cl)cc(Cl)c2)c1	tim10-1 inh 58.2, TIM10 inh 60.5, tim23-1 inh 51.7 | tim10-1 confirm 36.0 | TIM10 conf inactive | tim23-1 conf 44.5
COc1ccccc1OCC(=O)N(Cc1nc(-c2ccccc2)no1)C1CCCCC1	tim10-1 inh 41.7, tim23-1 inh 52.3 | tim10-1 confirm 31.5 | tim23-1 conf 51.1
CC1=C/C(=C\c2ccc3c(c2)OCO3)C(=O)S1	tim10-1 inh 48.0, TIM10 inh 46.0, tim23-1 inh 53.2 | tim10-1 confirm 39.4 | TIM10 conf 39.8 | tim23-1 conf inactive
